SENP8 block-1: SENP8 protease inhibitors, primary screen, biochemical, luminescence; purified SENP8, Z-RLRGG-aminoluciferin cleavage; inhibition, % at 10 µM; 1.2% of 330,000 active; AID 2540, 2010; in the data active means inhibition above about 50%
Target sequence (Q96LD8 whole entry, looked up): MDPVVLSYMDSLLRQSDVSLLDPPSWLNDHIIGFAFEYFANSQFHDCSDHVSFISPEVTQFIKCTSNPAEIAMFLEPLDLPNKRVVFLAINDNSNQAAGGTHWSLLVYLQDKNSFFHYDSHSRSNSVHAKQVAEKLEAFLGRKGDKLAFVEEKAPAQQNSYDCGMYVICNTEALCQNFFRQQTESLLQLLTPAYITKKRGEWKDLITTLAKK
SENP1 inh: human SENP1 catalytic domain inhibitors, primary screen, biochemical, FRET, uHTS; AID 624204, 2012; Sentrin-specific protease 1 (Homo sapiens), Q9P0U3; recombinant SENP1 catalytic domain, CyPet-SUMO1-YPet FRET cleavage; 0.21% of 360,000 active; inhibition, % at 10 µM;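 active means inhibition at least 30% at 10 µM, raw YFP signal under a set limit, fluorescence ratio 0.5 to 1.5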;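 further: 0% = enzyme with DMSO and 100% = no enzyme wells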
Target sequence (Q9P0U3 419-644 limits assumed): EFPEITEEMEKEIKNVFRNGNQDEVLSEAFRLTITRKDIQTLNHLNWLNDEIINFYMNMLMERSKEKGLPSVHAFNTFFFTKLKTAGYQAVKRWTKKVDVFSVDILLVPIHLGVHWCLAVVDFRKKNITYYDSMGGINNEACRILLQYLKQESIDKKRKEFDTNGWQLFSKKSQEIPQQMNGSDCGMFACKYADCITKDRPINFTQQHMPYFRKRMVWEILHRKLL
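material = recombinant human SENP1 catalytic domain, His6-tagged | quantity = 20 pM enzyme | reagent = 25 nM SUMO1 FRET substrate | compound dosing = 10 µM single point, 0.5% DMSO | timing = 50 min enzyme reaction, room temperature, light-protected | detection = FRET, CFP and YFP emission | control set = no-enzyme low, enzyme-DMSO high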
SENP6 inh: SENP6 protease inhibitors, primary screen, biochemical, luminescence, uHTS. Recombinant SENP6 catalytic domain, aminoluciferin luminescence. 1.8% of 330,000 active. inhibition, % at 10 µM. AID 2599, 2010. Sentrin-specific protease 6 (Homo sapiens), Q9GZR1;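 active means inhibition above about 50% at the single tested dose, limit read from the data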;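 further: plate controls were DMSO wells with enzyme for no effect and DMSO wells lacking enzyme for full effect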
SENP8 block-2: human SENP8 protease inhibitors, primary screen, biochemical, fluorescence, Nedd8 protein substrate, uHTS | Sentrin-specific protease 8 (Homo sapiens), Q96LD8 | recombinant SENP8 | inhibition, % at 20 µM | 0.64% of 360,000 active; in the data active means inhibition mostly above about 40%, no sharp cut-off; inactive means mostly below about 27%
SENP7 inh: SENP7 protease inhibitors, primary screen, biochemical, luminescence, uHTS | recombinant SENP7, Z-RLRGG-aminoluciferin luminescence, 40 min | inhibition, % at 5 µM | 1.5% of 330,000 active;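 active means inhibition above about 50% at the single test dose, limit read from the data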;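 further: plate controls were DMSO with enzyme for no effect and no enzyme buffer wells for full effect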
UCH37 inh: inhibitors of human UCH37 deubiquitinase, primary screen, biochemical, Ub-AMC cleavage, fluorescence; 0.33% of 330,000 active; AID 588478, 2011; purified proteasome/UCH37; Ubiquitin carboxyl-terminal hydrolase isozyme L5 (Homo sapiens), Q9Y5K5; inhibition, % (concentration not given with the values);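 active means mean inhibition over replicate wells above about 20%, limit read from the data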;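 further: 0% = compound-free wells with enzyme and 100% = wells lacking proteasome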
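assay system = human UCH37 enzyme supplied as purified proteasome complex | amount = proteasome at 0.15 nM in the dispensed enzyme solution | schedule = 30 min compound-proteasome preincubation then 25 min substrate reaction, room temperature | measured by = fluorescence, ex 355 nm, em 460 nm | benchmarks = no-proteasome wells (full inhibition) and compound-free wells (no inhibition)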
SENP8 confirm: SENP8 protease inhibitors, retest, confirmation, biochemical, luminescence, single concentration. Recombinant SENP8, Z-RLRGG-aminoluciferin luminescence, 60 min. shares compounds with SENP7 inh. inhibition, % at 12.5 µM. 40% of 6,200 active. AID 488912, 2010;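 active means mean inhibition across replicates above about 50%, limit read from the data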
SENP6 confirm: SENP6 protease inhibitors, confirmation, biochemical, luminescence, single concentration; shares compounds with SENP7 inh; recombinant SENP6, Z-RLRGG-aminoluciferin luminescence; inhibition, % at 12.5 µM; 58% of 6,200 active
SENP7 conf: SENP7 protease inhibitors, retest, confirmation, biochemical, luminescence, single concentration | shares compounds with SENP7 inh | recombinant SENP7, Z-RLRGG-aminoluciferin luminescence, 40 min | inhibition, % at 12.5 µM | 69% of 6,200 active | AID 488917, 2010
Casp3 select: caspase-3 protease inhibitors, confirmation, selectivity assay for SENP inhibitor project, biochemical, single concentration; shares compounds with SENP7 inh; purified caspase-3, Z-DEVD-aminoluciferin luminescence, 60 min; inhibition, % at 12.5 µM; 60% of 6,200 active; AID 488918, 2010;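 active means mean inhibition above about 50%, limit read from the data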;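 further: plate controls were enzyme with DMSO for no effect and wells without caspase-3 for full effect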
Luc interf: luminescence interference (SENP counter-screen); shares compounds with SENP7 inh; Pre-incubated SENP8/Z-RLRGG-aminoluciferin, luciferase luminescence interference; inhibition, % at 12.5 µM; 39% of 6,200 active;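 active means mean inhibition above about 50% when retested at one dose, limit read from the data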;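 further: plate controls were DMSO wells with completed reaction for no effect and substrate without enzyme for full effect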
* hit, by the source's call; / = not tested or not shown. A selection: hits, their analogues and other compounds. The true share with any hit is near 2.6%.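 How the source made its calls, unless noted: active means mean inhibition above about 50% in the one-dose retest (limit read from the data); inactive means the rest.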

SMILES	SENP8 block-1	SENP1 inh	SENP6 inh	SENP8 block-2	SENP7 inh	UCH37 inh	SENP8 confirm	SENP6 confirm	SENP7 conf	Casp3 select	Luc interf
O=C(/C=C/c1ccc(Br)cc1)NC(=O)c1ccccc1O	77.5*	-3.8	86.9*	-32.5	64.0*	8.1	-4.3	55.4*	78.9*	10.2	23.7
O=C1c2ccccc2C(=O)N1CCOc1ccccc1	18.1	0.8	60.1*	10.7	46.8	-0.8	39.6	35.5	73.2*	59.3*	52.0*
CS(=O)(=O)N(CC(=O)NN=Cc1ccccn1)c1ccc(Oc2ccccc2)cc1	/	/	/	/	/	1.3	/	/	/	/	/
C=C(C)CNC(=S)NN=C(C)c1ccc(Cl)s1	/	/	/	/	/	0.9	/	/	/	/	/
S=C(Nc1ccccc1)c1ccccn1	53.8*	0.0	63.9*	30.1	59.1*	0.8	12.9	42.5	82.9*	59.1*	45.7
O=C(Nc1nc2ccccc2s1)c1ccccc1[N+](=O)[O-]	1.1	-0.2	19.6	4.0	-20.3	5.7	/	/	/	/	/
O=C(CCCN1C(=O)S/C(=C/c2ccccc2)C1=S)Nc1ccc(C(=O)O)cc1	72.0*	-20.7	66.0*	12.4	45.1	10.1	11.4	51.6*	71.5*	46.0	19.7
CN(c1ccc(C(=O)Nc2ccc3c(c2)OCO3)cc1)S(C)(=O)=O	54.6*	3.0	81.6*	29.2	78.9*	1.7	42.1	41.5	74.1*	73.4*	48.5
CCc1ccc(C(=O)O)cc1	-0.2	1.1	6.9	28.8	-4.7	3.7	/	/	/	/	/
CC(CC(=O)Nc1cccc(Cl)c1C)=NNC(=O)Cc1csc(N)n1	/	/	/	/	/	1.0	/	/	/	/	/
O=C(Nc1nc2ccccc2s1)c1ccc([N+](=O)[O-])o1	50.5*	-1.4	75.5*	5.8	60.2*	3.0	-28.2	-19.5	-6.2	-5.5	-6.5
O=C(N/N=C\c1ccc2c(c1)OCO2)c1ccco1	63.6*	-1.0	68.8*	-41.3	71.9*	/	68.5*	67.1*	91.4*	89.8*	68.4*
C=C(C)C(=O)Oc1ccc(N2C(=O)CCC2=O)cc1	1.9	1.7	1.4	28.8	-4.1	5.9	/	/	/	/	/
O=C(Nc1cccs1)Nc1ccc(F)cc1F	-7.7	2.7	11.5	10.1	17.7	-1.8	/	/	/	/	/
Cc1nc(C)c(-c2csc(Nc3ccccn3)n2)s1	61.4*	1.0	74.1*	-17.3	54.1*	5.1	37.1	65.0*	87.9*	46.2	67.5*
S=c1nc(-c2ccccc2)oc2c1CCCC2	74.7*	-0.6	92.1*	20.1	88.1*	3.3	35.6	48.3	62.6*	41.0	54.2*
O=[N+]([O-])c1cccnc1Oc1ccccc1F	1.8	1.5	-2.7	5.0	1.8	2.4	/	/	/	/	/

Screening data (PubChem BioAssay)
